Assay results published in ChEMBL document CHEMBL4689842, “EUbOPEN Chemogenomics Library wave 1” (2021).

Test system: HEK-293T
Assay: Multiplex assay against HEK293T;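 for Population Tubulin-Different-Phenotype (%): share of the cells with healthy nuclei that show this phenotype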
Type: toxicity, cell-based
Details: human
Outline: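 Four dyes were applied at seeding to live cells: Hoechst33342, BioTracker Green Microtubule Cytoskeleton Dye, MitoTracker Red and Annexin V Alexa Fluor 680. Imaging after compound addition used a CQ1 microscope at 37°C and 5% CO2. CellPathfinder machine-learning gating then sorted cells into Hoechst high-intensity objects or normal cells, normal cells into healthy, pyknosed or fragmented nuclei, and pyknosed cells into mitotic or apoptotic, with tubulin, mitochondrial-mass and membrane-permeability phenotypes given as per cents of healthy-nucleus cells.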

[1] = 12 h, 1 µM, compound concentration 1 uM, replicate 1
[2] = 12 h, 1 µM, compound concentration 1 uM, replicate 2
[3] = 12 h, 10 µM, compound concentration 10 uM, replicate 1
[4] = 12 h, 10 µM, compound concentration 10 uM, replicate 2
[5] = 24 h, 1 µM, compound concentration 1 uM, replicate 1
[6] = 24 h, 1 µM, compound concentration 1 uM, replicate 2
[7] = 24 h, 10 µM, compound concentration 10 uM, replicate 1
[8] = 24 h, 10 µM, compound concentration 10 uM, replicate 2
[9] = 48 h, 1 µM, compound concentration 1 uM, replicate 1
[10] = 48 h, 1 µM, compound concentration 1 uM, replicate 2
[11] = 48 h, 10 µM, compound concentration 10 uM, replicate 1
[12] = 48 h, 10 µM, compound concentration 10 uM, replicate 2

Structure (SMILES): CC(C)Oc1ccccc1C(=O)Nc1ccccc1C(=O)Nc1cccc(S(=O)(=O)C(F)(F)F)c1
- Population Apoptotic (%) [1]: 64%
- Population Fragmented Nuclei (%) [1]: 10%
- Population Healthy Nuclei (%) [1]: 41%
- Population Hoechst High Intensity Objects (%) [1]: 14%
- Population Membrane Permeable-Phenotype (%) [1]: 3%
- Population Mitochondria Different-Phenotype (%) [1]: 90%
- Population Mitotic Cells (%) [1]: 35%
- Population Normal (%) [1]: 85%
- Population Pyknosed Nuclei (%) [1]: 47%
- Population Tubulin-Different-Phenotype (%) [1]: 77%
- Total Cell Count [1]: 237
- Population Apoptotic (%) [2]: 34%
- Population Fragmented Nuclei (%) [2]: 7%
- Population Healthy Nuclei (%) [2]: 37%
- Population Hoechst High Intensity Objects (%) [2]: 6%
- Population Membrane Permeable-Phenotype (%) [2]: 8%
- Population Mitochondria Different-Phenotype (%) [2]: 58%
- Population Mitotic Cells (%) [2]: 65%
- Population Normal (%) [2]: 93%
- Population Pyknosed Nuclei (%) [2]: 55%
- Population Tubulin-Different-Phenotype (%) [2]: 76%
- Total Cell Count [2]: 214
- Population Fragmented Nuclei (%) [3]: 11%
- Population Healthy Nuclei (%) [3]: 31%
- Population Hoechst High Intensity Objects (%) [3]: 13%
- Population Membrane Permeable-Phenotype (%) [3]: 6%
- Population Mitochondria Different-Phenotype (%) [3]: 91%
- Population Mitotic Cells (%) [3]: 34%
- Population Normal (%) [3]: 87%
- Population Pyknosed Nuclei (%) [3]: 57%
- Population Tubulin-Different-Phenotype (%) [3]: 87%
- Total Cell Count [3]: 300
- Population Apoptotic (%) [4]: 66%
- Population Fragmented Nuclei (%) [4]: 7%
- Population Healthy Nuclei (%) [4]: 21%
- Population Hoechst High Intensity Objects (%) [4]: 4%
- Population Membrane Permeable-Phenotype (%) [4]: 9%
- Population Mitochondria Different-Phenotype (%) [4]: 71%
- Population Mitotic Cells (%) [4]: 33%
- Population Normal (%) [4]: 95%
- Population Pyknosed Nuclei (%) [4]: 71%
- Population Tubulin-Different-Phenotype (%) [4]: 83%
- Total Cell Count [4]: 206
- Population Apoptotic (%) [5]: 64%
- Population Fragmented Nuclei (%) [5]: 16%
- Population Healthy Nuclei (%) [5]: 44%
- Population Hoechst High Intensity Objects (%) [5]: 14%
- Population Membrane Permeable-Phenotype (%) [5]: 0%
- Population Mitochondria Different-Phenotype (%) [5]: 90%
- Population Mitotic Cells (%) [5]: 35%
- Population Normal (%) [5]: 85%
- Population Pyknosed Nuclei (%) [5]: 38%
- Population Tubulin-Different-Phenotype (%) [5]: 67%
- Total Cell Count [5]: 263
- Population Apoptotic (%) [6]: 42%
- Population Fragmented Nuclei (%) [6]: 8%
- Population Healthy Nuclei (%) [6]: 50%
- Population Hoechst High Intensity Objects (%) [6]: 3%
- Population Membrane Permeable-Phenotype (%) [6]: 3%
- Population Mitochondria Different-Phenotype (%) [6]: 66%
- Population Mitotic Cells (%) [6]: 58%
- Population Normal (%) [6]: 96%
- Population Pyknosed Nuclei (%) [6]: 41%
- Population Tubulin-Different-Phenotype (%) [6]: 83%
- Total Cell Count [6]: 253
- Population Apoptotic (%) [7]: 61%
- Population Fragmented Nuclei (%) [7]: 18%
- Population Healthy Nuclei (%) [7]: 31%
- Population Hoechst High Intensity Objects (%) [7]: 11%
- Population Membrane Permeable-Phenotype (%) [7]: 4%
- Population Mitochondria Different-Phenotype (%) [7]: 94%
- Population Mitotic Cells (%) [7]: 38%
- Population Normal (%) [7]: 88%
- Population Pyknosed Nuclei (%) [7]: 49%
- Population Tubulin-Different-Phenotype (%) [7]: 77%
- Total Cell Count [7]: 332
- Population Apoptotic (%) [8]: 78%
- Population Fragmented Nuclei (%) [8]: 7%
- Population Healthy Nuclei (%) [8]: 25%
- Population Hoechst High Intensity Objects (%) [8]: 3%
- Population Membrane Permeable-Phenotype (%) [8]: 9%
- Population Mitochondria Different-Phenotype (%) [8]: 84%
- Population Mitotic Cells (%) [8]: 21%
- Population Normal (%) [8]: 96%
- Population Pyknosed Nuclei (%) [8]: 67%
- Population Tubulin-Different-Phenotype (%) [8]: 81%
- Total Cell Count [8]: 217
- Population Apoptotic (%) [9]: 63%
- Population Fragmented Nuclei (%) [9]: 19%
- Population Healthy Nuclei (%) [9]: 43%
- Population Hoechst High Intensity Objects (%) [9]: 16%
- Population Membrane Permeable-Phenotype (%) [9]: 2%
- Population Mitochondria Different-Phenotype (%) [9]: 66%
- Population Mitotic Cells (%) [9]: 36%
- Population Normal (%) [9]: 83%
- Population Pyknosed Nuclei (%) [9]: 36%
- Population Tubulin-Different-Phenotype (%) [9]: 50%
- Total Cell Count [9]: 286
- Population Apoptotic (%) [10]: 25%
- Population Fragmented Nuclei (%) [10]: 6%
- Population Healthy Nuclei (%) [10]: 73%
- Population Hoechst High Intensity Objects (%) [10]: 5%
- Population Membrane Permeable-Phenotype (%) [10]: 3%
- Population Mitochondria Different-Phenotype (%) [10]: 46%
- Population Mitotic Cells (%) [10]: 74%
- Population Normal (%) [10]: 94%
- Population Pyknosed Nuclei (%) [10]: 19%
- Population Tubulin-Different-Phenotype (%) [10]: 74%
- Total Cell Count [10]: 393
- Population Apoptotic (%) [11]: 59%
- Population Fragmented Nuclei (%) [11]: 35%
- Population Healthy Nuclei (%) [11]: 30%
- Population Hoechst High Intensity Objects (%) [11]: 13%
- Population Membrane Permeable-Phenotype (%) [11]: 3%
- Population Mitochondria Different-Phenotype (%) [11]: 89%
- Population Mitotic Cells (%) [11]: 40%
- Population Normal (%) [11]: 86%
- Population Pyknosed Nuclei (%) [11]: 34%
- Population Tubulin-Different-Phenotype (%) [11]: 50%
- Total Cell Count [11]: 401
- Population Apoptotic (%) [12]: 58%
- Population Fragmented Nuclei (%) [12]: 16%
- Population Healthy Nuclei (%) [12]: 26%
- Population Hoechst High Intensity Objects (%) [12]: 5%
- Population Membrane Permeable-Phenotype (%) [12]: 15%
- Population Mitochondria Different-Phenotype (%) [12]: 64%
- Population Mitotic Cells (%) [12]: 41%
- Population Normal (%) [12]: 94%
- Population Pyknosed Nuclei (%) [12]: 56%
- Population Tubulin-Different-Phenotype (%) [12]: 79%
- Total Cell Count [12]: 251

Structure (SMILES): O=c1[nH]c2ccccc2n1C1CCN(Cc2ccc(-c3[nH]c4cc5ncnc5cc4nc3-c3ccccc3)cc2)CC1
- Population Apoptotic (%) [1]: 16%
- Population Fragmented Nuclei (%) [1]: 13%
- Population Healthy Nuclei (%) [1]: 69%
- Population Hoechst High Intensity Objects (%) [1]: 7%
- Population Membrane Permeable-Phenotype (%) [1]: 7%
- Population Mitochondria Different-Phenotype (%) [1]: 3%
- Population Mitotic Cells (%) [1]: 83%
- Population Normal (%) [1]: 92%
- Population Pyknosed Nuclei (%) [1]: 16%
- Population Tubulin-Different-Phenotype (%) [1]: 6%
- Total Cell Count [1]: 646
- Population Apoptotic (%) [2]: 10%
- Population Fragmented Nuclei (%) [2]: 5%
- Population Healthy Nuclei (%) [2]: 89%
- Population Hoechst High Intensity Objects (%) [2]: 2%
- Population Membrane Permeable-Phenotype (%) [2]: 5%
- Population Mitochondria Different-Phenotype (%) [2]: 23%
- Population Mitotic Cells (%) [2]: 90%
- Population Normal (%) [2]: 97%
- Population Pyknosed Nuclei (%) [2]: 5%
- Population Tubulin-Different-Phenotype (%) [2]: 43%
- Total Cell Count [2]: 1621
- Population Apoptotic (%) [3]: 38%
- Population Fragmented Nuclei (%) [3]: 10%
- Population Healthy Nuclei (%) [3]: 50%
- Population Hoechst High Intensity Objects (%) [3]: 20%
- Population Membrane Permeable-Phenotype (%) [3]: 22%
- Population Mitochondria Different-Phenotype (%) [3]: 40%
- Population Mitotic Cells (%) [3]: 61%
- Population Normal (%) [3]: 79%
- Population Pyknosed Nuclei (%) [3]: 39%
- Population Tubulin-Different-Phenotype (%) [3]: 91%
- Total Cell Count [3]: 661
- Population Apoptotic (%) [4]: 24%
- Population Fragmented Nuclei (%) [4]: 2%
- Population Healthy Nuclei (%) [4]: 71%
- Population Hoechst High Intensity Objects (%) [4]: 13%
- Population Membrane Permeable-Phenotype (%) [4]: 13%
- Population Mitochondria Different-Phenotype (%) [4]: 51%
- Population Mitotic Cells (%) [4]: 75%
- Population Normal (%) [4]: 86%
- Population Pyknosed Nuclei (%) [4]: 25%
- Population Tubulin-Different-Phenotype (%) [4]: 86%
- Total Cell Count [4]: 974
- Population Apoptotic (%) [5]: 11%
- Population Fragmented Nuclei (%) [5]: 14%
- Population Hoechst High Intensity Objects (%) [5]: 6%
- Population Membrane Permeable-Phenotype (%) [5]: 17%
- Population Mitochondria Different-Phenotype (%) [5]: 3%
- Population Mitotic Cells (%) [5]: 88%
- Population Normal (%) [5]: 93%
- Population Pyknosed Nuclei (%) [5]: 5%
- Population Tubulin-Different-Phenotype (%) [5]: 14%
- Total Cell Count [5]: 776
- Population Apoptotic (%) [6]: 7%
- Population Fragmented Nuclei (%) [6]: 17%
- Population Healthy Nuclei (%) [6]: 79%
- Population Hoechst High Intensity Objects (%) [6]: 4%
- Population Membrane Permeable-Phenotype (%) [6]: 14%
- Population Mitochondria Different-Phenotype (%) [6]: 6%
- Population Mitotic Cells (%) [6]: 92%
- Population Normal (%) [6]: 95%
- Population Pyknosed Nuclei (%) [6]: 3%
- Population Tubulin-Different-Phenotype (%) [6]: 52%
- Total Cell Count [6]: 2517
- Population Apoptotic (%) [7]: 54%
- Population Fragmented Nuclei (%) [7]: 12%
- Population Healthy Nuclei (%) [7]: 56%
- Population Hoechst High Intensity Objects (%) [7]: 31%
- Population Membrane Permeable-Phenotype (%) [7]: 9%
- Population Mitochondria Different-Phenotype (%) [7]: 70%
- Population Mitotic Cells (%) [7]: 45%
- Population Normal (%) [7]: 68%
- Population Pyknosed Nuclei (%) [7]: 31%
- Population Tubulin-Different-Phenotype (%) [7]: 83%
- Total Cell Count [7]: 612
- Population Apoptotic (%) [8]: 28%
- Population Fragmented Nuclei (%) [8]: 2%
- Population Healthy Nuclei (%) [8]: 71%
- Population Hoechst High Intensity Objects (%) [8]: 23%
- Population Membrane Permeable-Phenotype (%) [8]: 6%
- Population Mitochondria Different-Phenotype (%) [8]: 67%
- Population Mitotic Cells (%) [8]: 71%
- Population Normal (%) [8]: 76%
- Population Pyknosed Nuclei (%) [8]: 26%
- Population Tubulin-Different-Phenotype (%) [8]: 72%
- Total Cell Count [8]: 883
